# Only some compounds are listed: those with a hit (about 1% of all), similar ones and a draw of the others.
# LYPLA1 inh: blocks human lysophospholipase 1, a PME1 counter-screen. O75608. inhibition, % at 5.9 µM. 320,000 tested, 0.16% active. recombinant LYPLA1, FP-Rh probe fluorescence polarization;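 active means inhibition above the mean of all tested compounds plus 3 SD, set per campaign, cut at about 14% in these data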;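 further: inhibitors block serine hydrolase probe labeling of LYPLA1 so polarization falls; 0% = enzyme with DMSO and 100% = wells lacking LYPLA1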
# LYPLA2 counter: counter-screen for PME1 inhibitors: inhibitors of human LYPLA2; 320,000 tested, 0.38% active; AID 2177; O95372; recombinant LYPLA2, FP-Rh probe fluorescence polarization; inhibition, % at 5.9 µM;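 active means inhibition above the screen-wide mean plus 3 SD, limit set per campaign, cut at about 26% in these data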;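 further: 0% = LYPLA2 with DMSO and 100% = wells lacking LYPLA2 enzyme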
# Target sequence (O95372 whole entry, looked up): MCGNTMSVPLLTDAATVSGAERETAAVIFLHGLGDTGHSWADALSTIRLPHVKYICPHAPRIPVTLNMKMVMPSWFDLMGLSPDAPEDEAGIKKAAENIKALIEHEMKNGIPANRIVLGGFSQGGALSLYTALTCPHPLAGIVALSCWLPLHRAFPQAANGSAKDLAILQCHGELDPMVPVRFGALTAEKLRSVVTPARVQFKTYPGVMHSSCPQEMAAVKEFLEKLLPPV
# proCasp7 act: activates human procaspase-7, counter-screen for procaspase-3 activators; P55210; recombinant procaspase-7, Ac-DEVD-pNA absorbance 405 nm; D23A/D198A/D206A triple mutant, cannot self-cleave; scale: DMSO 0, 5 µM enzyme 100; activation, % at 8.5 µM; 330,000 tested, 0.093% active; AID 463210;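 active means percent activation above the screen-wide mean plus 3 SD, cut at about 25% in these data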
#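 buffer or medium = Zinc-free HEPES/NaCl buffer, pH 7.4 | material = Procaspase-7 triple mutant (PC-7 D3A) | input = 2 µM procaspase-7 mutant as dispensed | signal = Epi-absorbance of released pNA at 405 nm, two timepoints | timing = 1 h preincubation, 2 h reaction | replicates = singlicate compound testing | evaluation = % activation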
# proCasp3 act: procaspase-3 (human) activation | P42574 | 330,000 tested, 0.11% active | recombinant procaspase-3 D3A, Ac-DEVD-pNA absorbance 405 nm | activation, % at 8.5 µM;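 active means activation above the mean of all tested compounds plus 3 SD, cut at about 21% in these data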;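 further: 0% = DMSO alone and 100% = DMSO wells spiked with extra 5 µM PC-3 D3A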
# Target sequence (P42574 whole entry D9A/D28A/D175A): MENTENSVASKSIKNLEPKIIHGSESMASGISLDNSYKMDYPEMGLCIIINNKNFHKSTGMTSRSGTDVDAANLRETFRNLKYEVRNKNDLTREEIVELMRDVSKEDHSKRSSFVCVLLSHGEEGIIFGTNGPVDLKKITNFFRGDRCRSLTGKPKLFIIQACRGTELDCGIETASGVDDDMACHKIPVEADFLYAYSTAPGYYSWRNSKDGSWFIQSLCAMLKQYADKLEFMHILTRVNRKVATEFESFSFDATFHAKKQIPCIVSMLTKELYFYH
#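 Assay system: Procaspase-3 D3A mutant, all three cleavage aspartates alanine. Buffer or medium: Zinc-free HEPES saline buffer with Triton X-100. Times: 1 h compound preincubation, 2 h substrate hydrolysis at 25 °C. Measured by: 405 nm absorbance of p-nitroaniline, reads at 0 and 120 min. Read-out basis: percent activation relative to control range. Replicates: singlicate.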
# PREPL inhibitor: human PREPL enzyme inhibition | recombinant PREPL, fluorescence polarization activity-based probe | inhibition, % at 5.96 µM | 320,000 tested, 0.68% active;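 further: 0% = enzyme with DMSO and 100% = wells lacking enzyme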
# LYPLA1 confirm: counter-screen for PME1 inhibitors: confirmation of human LYPLA1 inhibitors; inhibition, % at 5.9 µM; shares compounds with LYPLA1 inh; recombinant LYPLA1, FP-Rh probe fluorescence polarization; AID 2233; 480 tested, 69% active;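 active means mean inhibition across replicates above the hit cutoff set in the primary screen, cut at about 15% in these data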;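 further: loss of FP-Rh probe labeling of LYPLA1 seen as lower polarization; 0% = LYPLA1 with DMSO and 100% = wells lacking LYPLA1 enzyme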
# LYPLA2 confirm: counter-screen for PME1 inhibitors: confirmation of human LYPLA2 inhibitors; shares compounds with LYPLA2 counter; recombinant LYPLA2, FP-Rh probe fluorescence polarization; inhibition, % at 5.9 µM; 1,100 tested, 72% active;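 active means mean inhibition across replicates above the hit cutoff set in the primary screen, cut at about 26% in these data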;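 further: blocked labeling of the enzyme by serine hydrolase FP-Rh probe lowers polarization; 0% = enzyme with DMSO and 100% = wells lacking LYPLA2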
# LYPLA2 gel ABPP: LYPLA2 (human) inhibition, late stage results | shares compounds with LYPLA2 counter | 150 tested, 30% active | inhibition, % at 20 µM | AID 652029 | rhLYPLA2 in mouse brain proteome, gel ABPP FP-Rh;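 active means inhibition of LYPLA2 enzyme probe labeling above about 50%, limit read from the data; inactive means inhibition below that limit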;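 further: loss of FP-Rh probe labeling of the LYPLA2 gel band measured as band density; 0% = DMSO only control band and 100% = blank gel background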
# PREPL inh cf: confirmation of human PREPL enzyme inhibitors; AID 2803; recombinant PREPL, fluorescence polarization activity probe; 2,000 tested, 67% active; shares compounds with PREPL inhibitor; inhibition, % at 5.96 µM;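 further: 0% = protein with DMSO and 100% = wells lacking protein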
# * hit, by the source's call; · = not tested or not shown. Unless noted, no stated cut-off is given here; in the data, active means inhibition above about 43%; inactive means the rest.
SMILES,LYPLA1 inh,LYPLA2 counter,proCasp7 act,proCasp3 act,PREPL inhibitor,LYPLA2 confirm,others
COc1ccc(NC(=O)COC(=O)C2CC3C=CC2C3)cc1 (stereo not given),4,7,6,2,4,·,
Cc1ccc(/C=N/NC(=O)NN(C)c2ncc(C(F)(F)F)cc2Cl)cc1,1,-2,3,-3,12,·,
COc1cc(C(=S)N2CCCC2)cc(OC)c1OC,-1,-2,-4,-5,14,·,
CN(C)S(=O)(=O)N(CC(=O)N1CCN(Cc2ccccc2)CC1)c1ccccc1,1,3,13,-5,-6,·,
CC(=NNC(=O)c1ccc(NS(=O)(=O)c2cccs2)cc1)c1ccc(OCC(N)=O)cc1,·,·,7,5,7,·,
CC1CCN(C(=O)Cn2ncc3c([nH]c4ccccc43)c2=O)CC1,4,13,8,9,-6,·,
O=C(O)c1cc(NN=Nc2cccc([N+](=O)[O-])c2)cc([N+](=O)[O-])c1,10,28*,0,-10,9,28*,
CC(=O)c1ccc(N2CCN(C(=O)c3ccc(C(=O)c4ccccc4)cc3)CC2)cc1,21*,55*,4,4,17,65*,LYPLA1 confirm=36*
CCCCCCCCCCCCCCCC[n+]1cccc2ccccc21,8,32*,-10,-16,56*,57*,PREPL inh cf=42
COCCn1c(=NC(=O)c2sc3ccccc3c2Cl)sc2cc(S(N)(=O)=O)ccc21,-15,-27,-1,0,-11,·,
COC(=O)c1cc(C)nc2c1C(=O)C(=O)C=C2N1CCOCC1,72*,79*,-4,-6,43,93*,LYPLA1 confirm=91*
CC(=O)N1CCN(C(=O)CCc2nnc(CCCCc3ccccc3)o2)CC1,-3,-5,4,-1,20,·,
Cn1nccc1C(=O)N1CCCC(N2CCN(c3cccc(C(F)(F)F)c3)CC2)C1 (stereo not given),4,54*,14,8,4,52*,LYPLA2 gel ABPP=37
Cc1c(Cl)c([N+](=O)[O-])nn1CC(=O)Nc1ccc2c(c1)OCO2,3,-2,10,0,16,·,
CCC(C)[C@H](NC(=O)NCCCOC(C)C)C(=O)OC (stereo not given in full),2,-4,13,0,5,·,
O=[N+]([O-])c1ccc(CN2CCN(c3ccc([N+](=O)[O-])cc3)CC2)cc1,8,47*,5,-14,45*,31*,PREPL inh cf=51*
COc1ccc(-c2noc(CCC(=O)N3CCN(c4cccc(C(F)(F)F)c4)CC3)n2)cc1,5,69*,4,-4,-13,67*,LYPLA2 gel ABPP=70*
Cc1ccc(C(c2c(C)[nH][nH]c2=O)c2c(C)[nH][nH]c2=O)cc1,0,0,-5,-7,-7,·,
CCOc1cccc(Nc2ccc([N+](=O)[O-])cn2)c1,4,28*,-14,-5,12,21,
CCOc1ccc(C(CCc2ccccc2)NC(=O)c2ccccc2F)cc1OCC (stereo not given),-3,-5,-1,-1,19,·,
O=C(Cc1ccc(S(=O)(=O)N2CCOCC2)s1)N1CCN(c2cccc(C(F)(F)F)c2)CC1,1,40*,4,1,15,48*,
O=C(NC(=S)Nc1sc2c(c1C(=O)O)CCCC2)c1ccccc1,78*,96*,-17,-4,33,87*,LYPLA1 confirm=71*
Oc1oc(-c2ccco2)nc1C=Nc1ccccc1,5,18,-20,-21,9,·,
O=C(CSc1ccc(Cl)cc1)Nc1ccc(C2SCCS2)cc1,-3,-2,6,-6,-6,·,
COc1ccccc1-c1nnc(N)s1,6,28*,0,7,15,-2,
SMILES,LYPLA1 inh,LYPLA2 counter,proCasp7 act,proCasp3 act,PREPL inhibitor,LYPLA2 confirm,others
CCOC(=O)C1CCCN(C(=O)C2c3ccccc3Oc3ccccc32)C1 (stereo not given),56*,59*,-5,-9,65*,3,LYPLA1 confirm=5;PREPL inh cf=-2
COc1ccc(CN2CCN(C(=O)Cn3nc(C(=O)O)c4ccccc4c3=O)CC2)cc1F,17*,57*,0,7,-16,63*,LYPLA1 confirm=15*;LYPLA2 gel ABPP=47
CN1CCc2c(n(CC(O)CNCc3ccccc3)c3ccccc23)C1=O (stereo not given),4,5,-2,0,31,·,
C#CCOCCOCCOCCNc1nc(N2CCN(C(=O)CCCCCCCCCCNC(=O)[C@H](CCCCN)n3cc(C[C@@H](C)CC)nn3)CC2)nc(N2CCN(C(=O)CCCCCCCCCCNC(=O)[C@@H]([C@H](C)O)n3cc(C)nn3)CC2)n1,-5,-6,4,-8,35,·,
Cc1c2cnn(CC(=O)Nc3c(F)c(F)cc(F)c3F)c(=O)c2c(C)n1Cc1ccccc1F,-4,-16,4,6,4,·,
CCNc1ccccc1CP(=O)(c1ccccc1)c1ccccc1O (stereo not given),51*,64*,-23,-11,51*,5,LYPLA1 confirm=2
COc1ccccc1-n1cc(C(=O)NCC(=O)N2CCN(Cc3ccccc3)CC2)c2ccccc2c1=O,16*,84*,-5,4,-5,81*,LYPLA1 confirm=22*
Cc1ccc(-c2noc(C3CCCN(C(=O)c4ccc(C(C)(C)C)cc4)C3)n2)o1 (stereo not given),20*,36*,-1,-6,-4,37*,LYPLA1 confirm=23*
OC(COc1ccc(Cl)cc1)CN1CCN(c2cccc(Cl)c2)CC1 (stereo not given),20*,59*,7,7,21,62*,LYPLA1 confirm=27*
Cc1ccc(S(=O)(=O)n2ccc3cccnc32)cc1,5,1,2,0,-2,·,
c1ccc(CN2CCN(CCCNc3ccc4nnc(-c5ccccc5)n4n3)CC2)cc1,36*,38*,9,2,-30,29*,LYPLA1 confirm=38*
CCCN(CCC)C(=O)Cn1c(=O)n(CCCCCC(=O)Nc2ccccc2)c(=O)c2sccc21,-3,-8,3,17,8,·,
CCCC(=Nc1ccc(N)cc1)C1=C(O)C(C(=O)OC)C(C)(C)CC1=O (stereo not given),15*,28*,-9,-12,31,5,LYPLA1 confirm=2
COc1ccc(N2CCN(C(=O)c3ccc(Cn4c(=S)[nH]c5ccc(N6CCOCC6)cc5c4=O)cc3)CC2)cc1,4,75*,-8,2,45*,72*,LYPLA2 gel ABPP=33;PREPL inh cf=45*
O=C1c2ccccc2C(=O)c2c1cccc2N1CCCC1,4,10,-2,-5,37,·,
Cc1nc([N+](=O)[O-])c(Br)n1CC(=O)c1ccccc1,1,7,-7,5,-7,·,

# Screening data deposited in PubChem by The Scripps Research Institute Molecular Screening Center.
